The array DNA melting data of Ke et al. (doi:10.1101/2024.01.08.574731)

Experiments:
[1] = folding enthalpy; higher = less favourable; fluorescence melt of hairpins on a sequencing array, two-state fit; settings: sodium 0.088 M
Procedure, shortened: (§1)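 Folding enthalpy and melting temperature were estimated with bootstrapped two-state fits and combined across four replicates by inverse-variance weighting, with fitted temperatures raised by 9.35 °C to match UV melts. The data were Cy3 fluorescence of library hairpins, with annealed Cy3 and quencher oligos, on a sequenced MiSeq flow cell in 50 mM Na-HEPES pH 8.0, 25 mM NaCl, imaged in 2.5 °C steps up to 60 °C and normalised to pre-quench Cy3 and control constructs.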

[2] = melting temperature; fluorescence melt of hairpins on a sequencing array, two-state fit, raised by 9.35 °C to match UV melts; settings: sodium 0.088 M
Procedure, shortened: as §1

| Sequence | folding enthalpy [1] [kcal/mol] | Tm [2] [°C] |
| --- | --- | --- |
| GTTGACGAAAGTCGAAAC ((((((....)))..))) | -12 | 30.9 |
| GTTGACGAAAGTCGTAAC ((((((....)))..))) | -11.1 | 32.9 |
| GTTGACGAAAGTCTAAC ((((((....))).))) | -14.7 | 39.7 |
| GTTGACGGAAACGTTGAC ((..(((....)))..)) | -25.4 | 37.5 |
| GTTGAGAAATCAAC (((((....))))) | -19.9 | 42.2 |
| GTTGAGGGAAACCTCAGC (.(((((....))))).) | -25.4 | 46.3 |
| GTTGATCGAAAGATGAAC (((.(((....))).))) | -24.1 | 37.1 |
| GTTGCAGGAAACCACAAC ((((..(....)..)))) | -18.2 | 27.4 |
| GTTGCCGAAAGGCCAAC ((((((....))).))) | -14.4 | 47.3 |
| GTTGCCGAAAGGCTAAAC ((((((....)))..))) | -9.35 | 34.5 |
| GTTGCCGGAAACGGTAAC (((.(((....))).))) | -33.3 | 54.4 |
| GTTGCGGGAAACCACAAC ((((.((....)).)))) | -38.2 | 46.1 |
| GTTGCGGGAAACCGTAAC (((.(((....))).))) | -34.3 | 51.2 |
| GTTGCTCCGAAAGGAAAC (((..(((....)))))) | -10 | 28.1 |
| GTTGCTCGAAAGAGAAC (((.(((....)))))) | -20.2 | 34.4 |
| GTTGGAACGAAAGTTAAC (((..(((....)))))) | -14.5 | 29.6 |
| GTTGGAGGAAACTTCAGC (.((.((....)).)).) | -12.7 | 30.5 |
| GTTGGCACGAAAGTGAAC (((..(((....)))))) | -20.6 | 38.8 |
| GTTGGCGAAAGCCAAAAC ((((((....)))..))) | -10.5 | 41.5 |
| GTTGGCGAAAGCCAAAC ((((((....))).))) | -11.6 | 56.2 |
| GTTGGCGAAAGCCACAAC ((((((....)))..))) | -8.33 | 33.8 |
| GTTGGCGAAAGCCCCAAC ((((((....)))..))) | -6.64 | 22.5 |
| GTTGGCGAAAGCCGCAAC ((((((....)))..))) | -9.16 | 26.3 |

| Sequence | folding enthalpy [1] [kcal/mol] | Tm [2] [°C] |
| --- | --- | --- |
| GTTGGCGAAAGCCTAAAC ((((((....)))..))) | -8.68 | 30.7 |
| GTTGGCGAAAGCCTAAC ((((((....))).))) | -12.8 | 43.4 |
| GTTGGCGGAAACACCAAC (((((.(....).))))) | -36 | 47.4 |
| GTTGGCGGAAACGCCAGC (.(((((....))))).) | -15.4 | 58.2 |
| GTTGGGCGAAAGCCAAAC (((.(((....))).))) | -21.5 | 56.9 |
| GTTGGGCGAAAGCCAAC (((.(((....)))))) | -17.5 | 53 |
| GTTGGGCGAAAGCCTAAC (((.(((....))).))) | -23.1 | 54.9 |
| GTTGGTACGAAAGTAAAC (((..(((....)))))) | -19.1 | 34.6 |
| GTTGGTCCGAAAGGAAAC (((..(((....)))))) | -23.4 | 36.9 |
| GTTGGTGGAAACACCAAC (((((((....))))))) | -46.1 | 66.2 |
| GTTGGTGGAAACGCCAAC (((((.(....).))))) | -40 | 54.4 |
| GTTGTAGAAATACAAC ((((((....)))))) | -32.4 | 47.5 |
| GTTGTAGCGAAAGCTAAC (((..(((....)))))) | -23 | 48.1 |
| GTTGTAGGAAACTATAAC (((.(((....))).))) | -24.6 | 34 |
| GTTGTCACGAAAGTGAAC (((..(((....)))))) | -23.7 | 48.1 |
| GTTGTCGAAAGACACAAC ((((((....)))..))) | -11 | 32.6 |
| GTTGTCGAAAGACAGAAC ((((((....)))..))) | -12.9 | 35.6 |
| GTTGTCGAAAGACGTAAC ((((((....)))..))) | -11.3 | 31.9 |
| GTTGTCGAAAGACTAAC ((((((....))).))) | -16.9 | 38 |
| GTTGTCGGAAACGACAAC (((((((....))))))) | -34.6 | 67 |
| GTTGTCGGAAACGATAGC (.(.(((....))).).) | -17.1 | 32.4 |
| GTTGTGCGAAAGCATAAC (((.(((....))).))) | -30.5 | 54 |
| GTTGTGGAAACACAAC ((((((....)))))) | -38.3 | 58.3 |

| Sequence | folding enthalpy [1] [kcal/mol] | Tm [2] [°C] |
| --- | --- | --- |
| GTTGTGGGAAACCATGAC ((..(((....)))..)) | -30.4 | 34.7 |
| GTTGTTGGAAACAACAAC (((((((....))))))) | -41.5 | 58.6 |
| GTTGTTGGAAACAATAAC (((.(((....))).))) | -20.3 | 39.6 |
| GTTTAACGAAAGTTCAAC (((.(((....))).))) | -20.9 | 36 |
| GTTTAACGAAAGTTGAAC (((.(((....))).))) | -29.9 | 44.7 |
| GTTTAAGGAAACTTAGAC ((.((((....)))).)) | -14.3 | 32.6 |
| GTTTACACGAAAGTGAAC (((..(((....)))))) | -11.9 | 25.7 |
| GTTTACGAAAGTAAAC ((((((....)))))) | -28.3 | 57.3 |
| GTTTACGAAAGTACAAAC ((((((....)))..))) | -10.6 | 26.2 |
| GTTTAGGGAAACCCAAAC ((((.((....)).)))) | -24.7 | 33.2 |
| GTTTAGGGAAACCTAAGC (.(((((....))))).) | -21.8 | 33.8 |
| GTTTAGGGAAACCTAGAC ((.((((....)))).)) | -27.4 | 33 |
| GTTTAGGGAAACTTAAGC (.(((.(....).))).) | -15.4 | 33.6 |
| GTTTAGGGAAACTTAGAC ((.((.(....).)).)) | -13.6 | 32.8 |
| GTTTATCGAAAGATAAC (((.(((....)))))) | -18.6 | 35.5 |
| GTTTATCGAAAGATGAAC (((.(((....))).))) | -31.2 | 43.6 |
| GTTTATCGAAAGATTAAC (((.(((....))).))) | -28.9 | 33.5 |
| GTTTATGAAAATAAAC ((((((....)))))) | -33 | 42.4 |
| GTTTATGGAAACATAAAC (((((((....))))))) | -38.1 | 50 |
| GTTTCACGAAAGTGGAAC (((.(((....))).))) | -30.5 | 52.2 |
| GTTTCAGGAAACTAAAAC ((((.((....)).)))) | -8.21 | 29.2 |
| GTTTCAGGAAACTGGAAC (((.(((....))).))) | -26.4 | 43.3 |
| GTTTCCCGAAAGGGAAC (((.(((....)))))) | -14.1 | 50.6 |

| Sequence | folding enthalpy [1] [kcal/mol] | Tm [2] [°C] |
| --- | --- | --- |
| GTTTCCCGAAAGGGCAAC (((.(((....))).))) | -21.7 | 42 |
| GTTTCCCGAAAGGGTAAC (((.(((....))).))) | -22.5 | 47.9 |
| GTTTCCGAAAGGAACAAC ((((((....)))..))) | -13.7 | 31.2 |
| GTTTCCGGAAACGAAAAC ((((.((....)).)))) | -16.8 | 38.8 |
| GTTTCGCGAAAGCGCAAC (((.(((....))).))) | -22.8 | 44.7 |
| GTTTCGGGAAACCGAAGC (.(((((....))))).) | -23.4 | 47.3 |
| GTTTCTCCGAAAGGAAAC (((..(((....)))))) | -14.8 | 33 |
| GTTTCTCGAAAGAGTAAC (((.(((....))).))) | -26.7 | 38 |
| GTTTGACGAAAGTCAAC (((.(((....)))))) | -14 | 46 |
| GTTTGAGGAAACTTAAAC ((((.((....)).)))) | -18.4 | 36.9 |
| GTTTGCCGAAAGGCTAAC (((.(((....))).))) | -20.1 | 51.7 |
| GTTTGCGAAAGCAAAAAC ((((((....)))..))) | -10.9 | 40.3 |
| GTTTGCGAAAGCACAAC ((((((....))).))) | -17.1 | 41.1 |
| GTTTGCGAAAGCACGAAC ((((((....)))..))) | -9.85 | 27.1 |
| GTTTGCGAAAGCAGAAAC ((((((....)))..))) | -11.2 | 34.2 |
| GTTTGCGAAAGCAGGAAC ((((((....)))..))) | -10.3 | 30.7 |
| GTTTGCGCGAAAGCGAAC (((..(((....)))))) | -12 | 36.5 |
| GTTTGCGGAAACACAAAC (((((.(....).))))) | -34.2 | 42.1 |
| GTTTGCGGAAACGCAAGC (.(((((....))))).) | -23.4 | 54.6 |
| GTTTGCGGAAACGCAGAC ((.((((....)))).)) | -24.6 | 51.8 |
| GTTTGGGGAAACCTAAAC ((((.((....)).)))) | -35.5 | 40 |
| GTTTGGGGAAACTCAGAC ((.((.(....).)).)) | -9.8 | 27 |
